Results: ChEMBL document CHEMBL2176873, “α-1-C-butyl-1,4-dideoxy-1,4-imino-l-arabinitol as a second-generation iminosugar-based oral α-glucosidase inhibitor for improving postprandial hyperglycemia” (J Med Chem, 2012)
Calls of active or inactive are those of the source. No cut-off for these calls is given here.

Tests used:
[1] = target: T1, Sucrase-isomaltase, intestinal (Rattus norvegicus, UniProt P23739); test: Inhibition of rat intestinal sucrase using sucrose as substrate
[2] = target: T1, Sucrase-isomaltase, intestinal; test: Inhibition of rat intestinal isomaltase […] as substrate
[3] = target: Sucrase-isomaltase, intestinal (Rattus norvegicus) (UniProt P23739); test: Inhibition of rat intestinal sucrase using sucrose as substrate at 1000 uM
In short: (§1)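 Rat small-intestine brush border membrane preparation, assayed at pH 5.8 with the matching disaccharide as substrate (maltose at 25 mM). Incubation for 10–30 min at 37 °C, stopped by heating at 100 °C for 3 min and centrifuged. Released D-glucose in the supernatant was measured by glucose reagent absorbance at 505 nm.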

[4] = target: Sucrase-isomaltase, intestinal (Rattus norvegicus) (UniProt P23739); test: Inhibition of rat intestinal isomaltase […] as substrate at 1000 uM; in short: as §1
[5] = test system: Maltase-glucoamylase, intestinal (Rattus norvegicus); test: Inhibition of rat intestinal maltase using moltose as substrate at 1000 uM
[6] = test system: Mus musculus; test: Antihyperglycemic activity in overnight fasted ddY mouse assessed as decrease in blood glucose level at 0.5 mg/kg administered via stomach tube after 60 mins by sucrose loading test relative to control; type: functional; parameters: scale not given: the % may be the effect or the level left
In short: (§2)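 Male ddY mice received maltose or sucrose (2.5 g/kg) with inhibitor in 0.9% NaCl by stomach tube; controls got saline only. Tail-vein blood glucose was read with a portable meter at 0, 15, 30, 60 and 120 min after loading.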

[7] = test system: Mus musculus; test: Antihyperglycemic activity in overnight fasted ddY mouse assessed as decrease in blood glucose level at 0.1 mg/kg administered via stomach tube after 60 mins by sucrose loading test relative to control; type: functional; parameters: scale not given: the % may be the effect or the level left; in short: as §2
[8] = test system: Mus musculus; test: Antihyperglycemic activity in overnight fasted ddY mouse assessed as decrease in blood glucose level at 0.25 mg/kg administered via stomach tube measured at 60 to 120 mins by maltose loading test relative to control; type: functional, organism-based; parameters: dose 0.25 mg/kg; in short: as §2
[9] = test system: Mus musculus; test: Antihyperglycemic activity in overnight fasted ddY mouse assessed as decrease in blood glucose level at 0.25 mg/kg administered via stomach tube measured at 15 to 30 mins by maltose loading test relative to control; type: functional; parameters: scale not given: the % may be the effect or the level left; in short: as §2
[10] = target: Lysosomal alpha-glucosidase (Homo sapiens) (UniProt P10253); test: Inhibition of alpha-glucosidase in human HepG2 cells assessed as increase in expression of immature high mannose type N-linked oligosachcharides at 500 uM after 48 hrs by MALDI-TOF MS analysis relative to untreated control; type: cell-based
In short: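 HepG2 cells were grown in low-glucose DMEM with 10% FCS at 37 °C, 5% CO2, and treated 48 h with 500 μM compound. Homogenates in 0.5% Triton X-100 were DTT-reduced, alkylated with iodoacetamide, trypsinized and PNGase F-released (37 °C, 16 h). Glycans were captured on hydrazide beads, methyl-esterified, released as aoWR derivatives, and profiled by MALDI-TOF MS; proportions were compared with untreated cells.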

[11] = target: T2, Trehalase (Rattus norvegicus) (UniProt O70282); test: Inhibition of rat intestinal trehalase at 1000 uM
T2 sequence (whole entry): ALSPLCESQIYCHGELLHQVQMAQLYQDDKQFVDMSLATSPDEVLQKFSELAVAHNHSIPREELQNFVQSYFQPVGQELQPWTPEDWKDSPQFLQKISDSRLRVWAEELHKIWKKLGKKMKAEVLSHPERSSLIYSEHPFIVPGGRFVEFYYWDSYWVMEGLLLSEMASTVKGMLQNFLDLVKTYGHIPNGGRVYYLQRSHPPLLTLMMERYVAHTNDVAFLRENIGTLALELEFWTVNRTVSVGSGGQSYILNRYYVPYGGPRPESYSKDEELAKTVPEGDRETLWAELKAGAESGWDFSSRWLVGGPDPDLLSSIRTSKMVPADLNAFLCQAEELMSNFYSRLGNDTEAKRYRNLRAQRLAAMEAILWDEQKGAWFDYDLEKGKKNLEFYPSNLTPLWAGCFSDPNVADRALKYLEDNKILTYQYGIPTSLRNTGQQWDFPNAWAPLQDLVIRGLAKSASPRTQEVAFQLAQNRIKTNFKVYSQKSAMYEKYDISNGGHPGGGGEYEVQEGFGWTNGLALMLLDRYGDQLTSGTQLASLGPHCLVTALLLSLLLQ

[12] = target: T3, Uncharacterized protein (Sus scrofa) (UniProt I3LIR5); test: Inhibition of porcine kidney trehalase at 1000 uM
T3 sequence (whole entry): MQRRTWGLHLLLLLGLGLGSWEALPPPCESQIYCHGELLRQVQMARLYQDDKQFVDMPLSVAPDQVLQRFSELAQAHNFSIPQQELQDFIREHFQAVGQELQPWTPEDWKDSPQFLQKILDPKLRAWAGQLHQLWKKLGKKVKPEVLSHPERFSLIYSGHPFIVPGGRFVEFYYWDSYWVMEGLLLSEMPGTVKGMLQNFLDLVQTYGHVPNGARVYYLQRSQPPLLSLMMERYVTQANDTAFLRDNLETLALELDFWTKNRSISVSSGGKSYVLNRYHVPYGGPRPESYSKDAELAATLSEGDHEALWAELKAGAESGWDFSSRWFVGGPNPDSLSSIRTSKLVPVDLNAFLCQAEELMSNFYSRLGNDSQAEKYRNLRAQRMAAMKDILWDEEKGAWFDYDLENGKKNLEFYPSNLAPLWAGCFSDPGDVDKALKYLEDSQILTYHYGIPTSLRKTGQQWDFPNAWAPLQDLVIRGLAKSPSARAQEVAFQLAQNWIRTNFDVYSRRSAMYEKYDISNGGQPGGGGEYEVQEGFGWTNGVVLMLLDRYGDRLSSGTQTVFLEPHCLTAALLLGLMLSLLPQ

[13] = target: T4, Beta-galactosidase (Bos taurus) (UniProt Q58D55); test: Inhibition of bovine liver beta-galactosidase at 1000 uM
T4 sequence (whole entry): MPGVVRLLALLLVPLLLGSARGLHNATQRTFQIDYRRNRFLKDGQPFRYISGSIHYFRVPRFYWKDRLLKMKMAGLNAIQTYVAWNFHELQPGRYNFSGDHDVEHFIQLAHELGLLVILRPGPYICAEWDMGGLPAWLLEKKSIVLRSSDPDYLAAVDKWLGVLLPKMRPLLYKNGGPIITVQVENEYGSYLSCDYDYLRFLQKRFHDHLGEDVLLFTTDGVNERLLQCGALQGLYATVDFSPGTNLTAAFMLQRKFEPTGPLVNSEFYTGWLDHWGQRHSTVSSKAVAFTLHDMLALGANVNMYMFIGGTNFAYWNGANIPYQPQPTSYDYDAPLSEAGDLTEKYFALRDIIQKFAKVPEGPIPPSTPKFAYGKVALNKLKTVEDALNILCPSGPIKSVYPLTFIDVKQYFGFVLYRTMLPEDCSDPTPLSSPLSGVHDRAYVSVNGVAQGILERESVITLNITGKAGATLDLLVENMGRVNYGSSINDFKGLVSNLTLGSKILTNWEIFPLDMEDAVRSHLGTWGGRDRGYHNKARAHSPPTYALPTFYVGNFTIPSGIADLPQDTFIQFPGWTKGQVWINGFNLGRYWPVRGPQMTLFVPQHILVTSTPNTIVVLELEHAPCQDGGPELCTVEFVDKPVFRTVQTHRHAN

[14] = target: T5, Glucosylceramidase (Bos taurus) (UniProt Q2KHZ8); test: Inhibition of bovine liver beta-glucosidase at 1000 uM
T5 sequence (whole entry): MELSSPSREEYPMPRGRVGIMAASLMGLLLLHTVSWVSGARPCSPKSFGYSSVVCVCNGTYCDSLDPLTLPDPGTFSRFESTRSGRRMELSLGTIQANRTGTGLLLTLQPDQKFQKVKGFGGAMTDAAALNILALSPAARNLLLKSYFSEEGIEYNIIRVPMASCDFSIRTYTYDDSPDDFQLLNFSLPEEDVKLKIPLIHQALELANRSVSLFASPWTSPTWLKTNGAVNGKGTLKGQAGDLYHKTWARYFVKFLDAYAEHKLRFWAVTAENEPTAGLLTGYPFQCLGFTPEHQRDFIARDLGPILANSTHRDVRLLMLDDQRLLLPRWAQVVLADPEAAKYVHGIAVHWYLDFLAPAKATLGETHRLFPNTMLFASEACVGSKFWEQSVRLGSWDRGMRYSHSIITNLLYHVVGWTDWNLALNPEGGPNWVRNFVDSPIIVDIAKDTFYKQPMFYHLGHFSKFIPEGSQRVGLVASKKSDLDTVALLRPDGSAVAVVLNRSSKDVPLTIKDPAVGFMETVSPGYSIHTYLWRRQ

[15] = target: T6, Lysosomal acid glucosylceramidase (Homo sapiens) (UniProt P04062); test: Inhibition of human beta-glucocerebrosidase at 1000 uM
T6 sequence (whole entry): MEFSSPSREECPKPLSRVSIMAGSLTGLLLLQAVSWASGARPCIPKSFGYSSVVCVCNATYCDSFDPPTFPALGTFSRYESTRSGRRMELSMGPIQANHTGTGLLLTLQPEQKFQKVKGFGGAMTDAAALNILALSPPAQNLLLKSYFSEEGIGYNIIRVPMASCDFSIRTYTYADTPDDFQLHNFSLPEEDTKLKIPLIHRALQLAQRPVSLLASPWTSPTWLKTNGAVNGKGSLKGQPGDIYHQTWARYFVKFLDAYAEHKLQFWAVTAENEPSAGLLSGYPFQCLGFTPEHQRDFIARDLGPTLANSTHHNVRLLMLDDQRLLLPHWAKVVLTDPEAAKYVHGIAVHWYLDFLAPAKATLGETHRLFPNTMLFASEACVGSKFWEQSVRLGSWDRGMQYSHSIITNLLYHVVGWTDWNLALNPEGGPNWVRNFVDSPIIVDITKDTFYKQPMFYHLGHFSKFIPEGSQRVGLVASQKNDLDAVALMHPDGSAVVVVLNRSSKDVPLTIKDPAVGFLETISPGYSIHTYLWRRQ

[16] = organism: Rattus norvegicus; test: Inhibition of rat intestinal cellobiase using cellobiose as substrate at 1000 uM; in short: as §1
[17] = target: T7, Uncharacterized protein (Sus scrofa, UniProt I3LIR5); test: Inhibition of porcine kidney trehalase
T7 sequence (I3LIR5 whole entry): T3 sequence (whole entry)

[18] = target: T8, Trehalase (Rattus norvegicus, UniProt O70282); test: Inhibition of rat intestinal trehalase
T8 sequence (O70282 whole entry): T2 sequence (whole entry)

[19] = target: Lactase/phlorizin hydrolase (Rattus norvegicus) (UniProt Q02401); test: Inhibition of rat intestinal lactase using lactose as substrate at 1000 uM
[20] = target: Lactase/phlorizin hydrolase (Rattus norvegicus, UniProt Q02401); test: Inhibition of rat intestinal lactase using lactose as substrate
Chain of Lactase/phlorizin hydrolase (Q02401 868-1928 limits assumed): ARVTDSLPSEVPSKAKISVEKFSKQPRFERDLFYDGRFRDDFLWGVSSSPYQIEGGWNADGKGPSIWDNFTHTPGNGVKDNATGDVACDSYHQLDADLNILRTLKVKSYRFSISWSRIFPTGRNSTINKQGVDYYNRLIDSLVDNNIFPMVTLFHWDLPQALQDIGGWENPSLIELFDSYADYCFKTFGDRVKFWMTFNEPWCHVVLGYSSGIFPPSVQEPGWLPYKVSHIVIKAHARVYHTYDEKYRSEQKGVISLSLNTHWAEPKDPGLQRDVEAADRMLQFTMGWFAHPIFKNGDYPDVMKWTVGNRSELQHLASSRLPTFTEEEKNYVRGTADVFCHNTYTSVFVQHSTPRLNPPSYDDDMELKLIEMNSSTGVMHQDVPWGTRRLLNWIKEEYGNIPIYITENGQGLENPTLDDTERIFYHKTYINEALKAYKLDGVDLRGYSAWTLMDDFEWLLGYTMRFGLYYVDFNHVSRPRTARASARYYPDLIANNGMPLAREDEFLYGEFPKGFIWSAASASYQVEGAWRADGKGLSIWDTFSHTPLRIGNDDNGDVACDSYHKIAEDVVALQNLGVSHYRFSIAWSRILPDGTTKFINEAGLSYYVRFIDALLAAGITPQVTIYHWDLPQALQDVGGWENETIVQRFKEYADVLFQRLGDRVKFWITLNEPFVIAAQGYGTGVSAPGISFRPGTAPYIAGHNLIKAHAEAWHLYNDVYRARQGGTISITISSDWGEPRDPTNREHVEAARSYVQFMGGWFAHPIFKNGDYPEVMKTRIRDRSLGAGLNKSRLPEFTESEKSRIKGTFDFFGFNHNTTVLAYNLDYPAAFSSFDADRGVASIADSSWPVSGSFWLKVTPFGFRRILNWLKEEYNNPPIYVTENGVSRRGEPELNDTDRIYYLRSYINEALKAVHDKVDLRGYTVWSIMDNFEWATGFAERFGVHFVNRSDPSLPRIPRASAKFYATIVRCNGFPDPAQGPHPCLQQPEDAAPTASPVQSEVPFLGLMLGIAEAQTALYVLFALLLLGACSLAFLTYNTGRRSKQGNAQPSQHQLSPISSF

T1 sequence (P23739 1-1013 limits assumed): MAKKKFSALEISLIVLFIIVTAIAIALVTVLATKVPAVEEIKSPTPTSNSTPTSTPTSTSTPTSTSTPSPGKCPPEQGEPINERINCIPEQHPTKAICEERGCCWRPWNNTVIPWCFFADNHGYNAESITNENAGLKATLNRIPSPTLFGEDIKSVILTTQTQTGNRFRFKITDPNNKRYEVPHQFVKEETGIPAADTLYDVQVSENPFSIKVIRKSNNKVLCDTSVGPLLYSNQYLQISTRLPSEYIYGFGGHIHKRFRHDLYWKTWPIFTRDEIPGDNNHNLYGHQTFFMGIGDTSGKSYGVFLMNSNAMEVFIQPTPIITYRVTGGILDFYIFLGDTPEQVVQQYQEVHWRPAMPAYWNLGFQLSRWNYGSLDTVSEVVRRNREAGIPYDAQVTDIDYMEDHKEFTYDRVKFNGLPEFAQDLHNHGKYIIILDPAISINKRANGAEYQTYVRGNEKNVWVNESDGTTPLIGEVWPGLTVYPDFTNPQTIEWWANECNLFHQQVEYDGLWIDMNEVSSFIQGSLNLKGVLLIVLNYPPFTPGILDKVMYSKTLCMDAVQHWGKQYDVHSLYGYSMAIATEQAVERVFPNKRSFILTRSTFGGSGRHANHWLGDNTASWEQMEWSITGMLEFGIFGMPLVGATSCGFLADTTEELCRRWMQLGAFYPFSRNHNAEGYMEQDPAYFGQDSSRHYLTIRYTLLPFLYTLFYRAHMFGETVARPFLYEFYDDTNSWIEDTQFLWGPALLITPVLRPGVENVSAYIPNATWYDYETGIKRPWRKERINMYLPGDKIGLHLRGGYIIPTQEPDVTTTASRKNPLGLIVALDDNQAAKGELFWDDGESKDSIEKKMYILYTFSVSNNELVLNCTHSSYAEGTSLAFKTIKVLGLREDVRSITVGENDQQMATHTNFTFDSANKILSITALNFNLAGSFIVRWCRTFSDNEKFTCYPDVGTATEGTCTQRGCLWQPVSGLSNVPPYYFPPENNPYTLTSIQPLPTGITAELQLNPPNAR
T1 sequence (P23739 1014-1841 limits assumed): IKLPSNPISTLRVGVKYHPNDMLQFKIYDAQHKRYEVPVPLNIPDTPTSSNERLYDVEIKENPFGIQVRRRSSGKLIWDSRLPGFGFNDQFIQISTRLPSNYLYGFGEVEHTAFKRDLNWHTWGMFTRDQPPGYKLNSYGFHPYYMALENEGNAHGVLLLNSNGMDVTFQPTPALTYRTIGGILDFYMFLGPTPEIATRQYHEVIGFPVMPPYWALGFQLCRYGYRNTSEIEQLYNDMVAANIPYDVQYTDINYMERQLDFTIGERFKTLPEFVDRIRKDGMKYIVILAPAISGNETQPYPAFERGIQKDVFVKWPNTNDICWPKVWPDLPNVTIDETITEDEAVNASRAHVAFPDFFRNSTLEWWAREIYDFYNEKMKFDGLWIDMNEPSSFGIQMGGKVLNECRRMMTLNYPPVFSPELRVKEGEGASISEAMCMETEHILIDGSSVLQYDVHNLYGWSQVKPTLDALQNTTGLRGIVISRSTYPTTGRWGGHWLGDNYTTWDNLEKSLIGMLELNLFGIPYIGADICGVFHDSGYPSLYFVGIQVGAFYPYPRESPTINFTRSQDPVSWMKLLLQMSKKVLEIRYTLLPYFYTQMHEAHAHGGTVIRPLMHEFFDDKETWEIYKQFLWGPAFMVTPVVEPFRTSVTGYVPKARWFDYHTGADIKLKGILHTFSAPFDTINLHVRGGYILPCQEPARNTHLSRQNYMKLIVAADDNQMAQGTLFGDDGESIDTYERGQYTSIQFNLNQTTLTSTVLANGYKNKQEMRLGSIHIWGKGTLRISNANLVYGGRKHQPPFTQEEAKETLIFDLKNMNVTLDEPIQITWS
Chain of Sucrase-isomaltase, intestinal (Rattus norvegicus) (P23739 1-1013 limits assumed): as the sequence (P23739 1-1013 limits assumed) above
Chain of Sucrase-isomaltase, intestinal (Rattus norvegicus) (P23739 1014-1841 limits assumed): as the sequence (P23739 1014-1841 limits assumed) above
Chain of Lactase/phlorizin hydrolase (Rattus norvegicus) (Q02401 868-1928 limits assumed): as the sequence (Q02401 868-1928 limits assumed) above

Structure (SMILES)	IC50 [1]	IC50 [2]	inhibition [13]	inhibition [14]	inhibition [15]	inhibition [16]	also measured
CCCC[C@@H]1[C@@H](O)[C@H](CCCC)N[C@H]1CO	–	–	–	–	–	–	inhibition [3]: < 50%; inhibition [4]: < 50%; inhibition [5]: < 50%
CCCCN1C[C@H](O)[C@@H](O)[C@H](O)[C@H]1CO	–	–	< 50%	< 50%	–	< 50%	IC50 [17]: 36 µM; IC50 [18]: 38 µM
OC[C@@H]1N[C@@H](CO)[C@H](O)[C@H]1O	0.62 µM	0.77 µM	–	–	–	–	–
CCCCN1C[C@H](O)[C@@H](O)[C@@H]1CO	73 µM	54 µM	< 50%	< 50%	< 50%	< 50%	inhibition [11]: < 50%; inhibition [12]: < 50%; inhibition [19]: < 50%
OC[C@@H]1NC[C@H](O)[C@H]1O	–	–	< 50%	< 50%	< 50%	< 50%	IC50 [17]: 131 µM; IC50 [18]: 75 µM; IC50 [20]: 415 µM

Continued, in another order:

IC50 [1]	IC50 [2]	inhibition [13]	inhibition [14]	inhibition [15]	inhibition [16]	Structure (SMILES)	also measured
1.5 µM	0.12 µM	–	–	–	–	CCCCCCCC[C@H]1N[C@H](CO)[C@@H](O)[C@H](O)[C@H]1O	–
–	–	< 50%	< 50%	< 50%	< 50%	CCCC[C@@H]1N[C@@H](CO)[C@H](O)[C@H]1O	Activity [6]: 69.2%; Activity [7]: 49.1%; Activity [8]: inactive; Activity [9]: 43.9%; inhibition [10]: inactive; inhibition [11]: < 50%; inhibition [12]: < 50%
2.4 µM	0.31 µM	–	–	–	–	CCCCCC[C@H]1N[C@H](CO)[C@@H](O)[C@H](O)[C@H]1O	–
